Calls of active or inactive are those of the source. The rule behind the calls is not given here.
Tests used:
[1] = Cmax in mouse at 1 mg/kg, iv; assay type: ADME, organism-based; set-up: route intravenous, dose 1 mg/kg; conditions: in vivo
[2] = Toxicity in mouse xenografted with mouse BAF3 cells harboring TEL fused TRKB assessed as effect on body weight at 40 to 80 mg/kg, po administered once daily for 10 days; assay type: organism-based; conditions: in vivo, 240 h, dose 40-80 mg/kg/day, time 10 day
Outline: (§1)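 nu/nu mice were given subcutaneous right-flank implants in 1:1 DMEM/matrigel: 1 million BaF3 fusion cells or 5 million KM-12-LUC cells. Oral gavage started at 150–200 mm3 (xenograft) or 200–400 mm3 (allograft). Dosing used 40 or 80 mg/kg in HKI vehicle (0.5% methylcellulose/0.4% Tween 80 in ddH2O), with 5 mice per group. Body weight was recorded daily and behaviour observed.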

[3] = biological target: VEGFR2 (vascular endothelial growth factor receptor 2), wild type, TEL fusion (Homo sapiens, UniProt P35968); assay: Inhibition of wild type TEL fused VEGFR2 (unknown origin) transfected in mouse BAF3 cells assessed as growth inhibition after 72 hrs by CCK8 assay; assay type: cell-based; conditions: mouse BaF3 cells transfected with wild type TEL-fused VEGFR2
BaF3 [4] = assay: Antitumor activity against mouse BAF3 cells harboring LMNA fused TRKA-G667S mutant allografted in nude mouse assessed as tumor growth inhibition at 80 mg/kg, po administered twice daily for 10 days relative to control; assay type: functional; conditions: 240 h, time 10 day, read-out: TGI
Outline: (§2)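 Nu/nu mice given 1 million BaF3 cells (TEL-TRKA, TEL-TRKB, TEL-TRKC, LMNA-TRKA-F589L or LMNA-TRKA-G667S) in DMEM, 1:1 with matrigel, injected subcutaneously into the right flank; oral gavage began at 200–400 mm³, 5 mice per group, compound in 0.5% methylcellulose/0.4% Tween 80 in ddH₂O, 10 days; tumor volume [(W²×L)/2] and body weight recorded daily; TGI versus vehicle.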

KM12-Luc [5] = assay: Induction of cell cycle arrest in human KM-12-LUC cells assessed as accumulation at G0/G1 phase at 0.01 to 10 uM after 24 hrs by PI/RNase staining based flow cytometric analysis; assay type: functional; conditions: dose 0.01-10 µM
Outline: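 KM-12-LUC cells treated with DMSO or serially diluted compound. Cells fixed in cold 70% ethanol overnight at −20 °C, then stained with PI/RNase buffer. Cell cycle distribution measured by flow cytometry.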

[6] = biological target: High affinity nerve growth factor receptor (Homo sapiens, UniProt P04629); assay: Inhibition of TRKA in human KM-12-LUC cells assessed as reduction in AKT phosphorylation at T308 residue after 2 hrs by Western blot analysis; assay type: cell-based, KM12-Luc
Outline: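 KM-12-LUC (TPM3-TRKA fused colon cancer cells) grown in RPMI 1640 with 10% FBS and 1% penicillin/streptomycin at 37 °C under 5% CO2. Serially diluted compound added for 2 h. Lysates western blotted for phospho-AKT (T308/S473) and phospho-ERK1/2 (T202/Y204).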

[7] = Apparent volume of distribution in mouse at 1 mg/kg, iv; assay type: ADME, organism-based; conditions: in vivo, read-out: Vz
[8] = Half life in Sprague-Dawley rat at 1 mg/kg, iv; assay type: ADME, organism-based; conditions: in vivo
[9] = Apparent volume of distribution in Beagle dog at 1 mg/kg, iv; assay type: ADME, organism-based, Canis lupus familiaris; conditions: in vivo, read-out: Vz
[10] = Toxicity in mouse xenografted with mouse BAF3 cells harboring […] TRKA-F589L mutant assessed as effect on body weight at 40 to 80 mg/kg, po administered once daily for 10 days; assay type: organism-based; conditions: in vivo, 240 h, dose 40-80 mg/kg/day, time 10 day; outline: as §1
[11] = Toxicity in mouse xenografted with mouse BAF3 cells harboring TEL fused TRKA assessed as effect on animals behaviour at 40 to 80 mg/kg, po administered once daily for 10 days; assay type: organism-based; conditions: in vivo, 240 h, dose 40-80 mg/kg/day, time 10 day; outline: as §1
[12] = Apparent clearance in Beagle dog at 1 mg/kg, iv; assay type: ADME, organism-based, Canis lupus familiaris; conditions: in vivo
BaF3 [13] = assay: Antitumor activity against mouse BAF3 cells harboring TEL fused TRKA allografted in nude mouse assessed as tumor growth inhibition administered orally once daily for 10 days; assay type: functional, cell-based; conditions: dose 40-80 mg/kg/day, time 10.0 day; outline: as §2
[14] = Cmax in Sprague-Dawley rat at 10 mg/kg, po; assay type: ADME, organism-based; set-up: route oral, dose 10 mg/kg; conditions: in vivo
[15] = Toxicity in mouse xenografted with human […] cells assessed as effect on body weight at 40 to 80 mg/kg, po administered once daily for 10 days; assay type: organism-based; conditions: in vivo, 240 h, dose 40-80 mg/kg/day, time 10 day; outline: as §1
[16] = biological target: T1, BDNF/NT-3 growth factors receptor (Homo sapiens, UniProt Q16620); assay: Inhibition of human TRKB assessed as remaining enzyme activity at 1 uM by Kinomescan method relative to control
Target sequence in this assay (Q16620 32-822 limits assumed): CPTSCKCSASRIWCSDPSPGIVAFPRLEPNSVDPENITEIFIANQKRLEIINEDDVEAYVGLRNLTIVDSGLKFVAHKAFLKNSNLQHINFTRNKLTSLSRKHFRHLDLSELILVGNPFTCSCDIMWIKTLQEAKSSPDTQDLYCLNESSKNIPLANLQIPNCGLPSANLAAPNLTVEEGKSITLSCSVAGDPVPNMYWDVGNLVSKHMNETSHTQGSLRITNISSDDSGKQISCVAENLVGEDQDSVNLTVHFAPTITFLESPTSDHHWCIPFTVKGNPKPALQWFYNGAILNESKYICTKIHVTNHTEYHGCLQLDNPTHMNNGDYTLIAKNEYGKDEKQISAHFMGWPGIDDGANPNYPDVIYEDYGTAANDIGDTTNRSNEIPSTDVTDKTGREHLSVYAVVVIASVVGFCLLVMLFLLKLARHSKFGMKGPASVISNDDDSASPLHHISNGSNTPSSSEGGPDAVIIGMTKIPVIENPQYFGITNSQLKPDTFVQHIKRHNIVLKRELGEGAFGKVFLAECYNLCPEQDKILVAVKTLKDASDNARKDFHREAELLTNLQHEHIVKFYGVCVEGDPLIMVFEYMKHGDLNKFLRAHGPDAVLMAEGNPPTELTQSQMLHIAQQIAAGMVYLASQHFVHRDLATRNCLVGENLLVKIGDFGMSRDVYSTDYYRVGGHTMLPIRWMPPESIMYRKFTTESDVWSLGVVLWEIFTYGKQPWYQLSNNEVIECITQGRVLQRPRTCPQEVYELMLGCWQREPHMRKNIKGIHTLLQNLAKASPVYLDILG

[17] = Toxicity in mouse xenografted with mouse BAF3 cells harboring […] TRKA-G667S mutant assessed as effect on body weight at 40 to 80 mg/kg, po administered twice daily for 10 days; assay type: organism-based; conditions: in vivo, 240 h, dose 40-80 mg/kg, time 10 day; outline: as §1
[18] = Apparent volume of distribution in Sprague-Dawley rat at 1 mg/kg, iv; assay type: ADME, organism-based; conditions: in vivo, read-out: Vz
[19] = Half life in mouse at 1 mg/kg, iv; assay type: ADME, organism-based; conditions: in vivo
[20] = Apparent clearance in mouse at 1 mg/kg, iv; assay type: ADME, organism-based; conditions: in vivo
[21] = Tmax in Beagle dog at 1 mg/kg, iv; assay type: ADME, organism-based, Canis lupus familiaris; conditions: in vivo
Outline: (§3)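 Single-dose PK in mice, Sprague Dawley rats and beagle dogs, given i.v. (1 mg/kg) or p.o. (10 mg/kg mice and rats; 5 mg/kg dogs). AUC0-t, T1/2, Tmax and oral bioavailability (F) derived from plasma profiles.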

[22] = Apparent clearance in mouse at 10 mg/kg, po; assay type: ADME, organism-based; conditions: in vivo, read-out: CLz/F (converted)
[23] = system: High affinity nerve growth factor receptor (Homo sapiens), P04629 [G595R]; assay: Inhibition of LMNA fused TRKA G595R mutant (unknown origin) transfected in mouse BAF3 cells assessed as growth inhibition after 72 hrs by CCK8 assay; assay type: cell-based
[24] = Tmax in mouse at 1 mg/kg, iv; assay type: ADME, organism-based; conditions: in vivo; outline: as §3
KM12-Luc [25] = assay: Antitumor activity against human […] cells xenografted in nude mouse assessed as tumor growth inhibition administered orally once daily for 10 days relative to control; assay type: functional, cell-based; conditions: dose 40-80 mg/kg/day, time 10.0 day
Outline: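 Nu/nu mice given 5 million KM-12-LUC cells in DMEM, 1:1 with matrigel, injected subcutaneously into the right flank; oral gavage started at tumor size 150–200 mm³, 5 mice per group, compound in 0.5% methylcellulose/0.4% Tween 80 in ddH₂O; body weight and tumor volume [(W²×L)/2] measured daily; TGI versus vehicle.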

[26] = biological target: T1, BDNF/NT-3 growth factors receptor; assay: Inhibition of human TRKB by Z-LYTE or ADP-Glo assay
Outline: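 Purified kinase proteins tested biochemically in Z'LYTE or ADP-Glo format.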
Target sequence in this assay (Q16620 whole entry): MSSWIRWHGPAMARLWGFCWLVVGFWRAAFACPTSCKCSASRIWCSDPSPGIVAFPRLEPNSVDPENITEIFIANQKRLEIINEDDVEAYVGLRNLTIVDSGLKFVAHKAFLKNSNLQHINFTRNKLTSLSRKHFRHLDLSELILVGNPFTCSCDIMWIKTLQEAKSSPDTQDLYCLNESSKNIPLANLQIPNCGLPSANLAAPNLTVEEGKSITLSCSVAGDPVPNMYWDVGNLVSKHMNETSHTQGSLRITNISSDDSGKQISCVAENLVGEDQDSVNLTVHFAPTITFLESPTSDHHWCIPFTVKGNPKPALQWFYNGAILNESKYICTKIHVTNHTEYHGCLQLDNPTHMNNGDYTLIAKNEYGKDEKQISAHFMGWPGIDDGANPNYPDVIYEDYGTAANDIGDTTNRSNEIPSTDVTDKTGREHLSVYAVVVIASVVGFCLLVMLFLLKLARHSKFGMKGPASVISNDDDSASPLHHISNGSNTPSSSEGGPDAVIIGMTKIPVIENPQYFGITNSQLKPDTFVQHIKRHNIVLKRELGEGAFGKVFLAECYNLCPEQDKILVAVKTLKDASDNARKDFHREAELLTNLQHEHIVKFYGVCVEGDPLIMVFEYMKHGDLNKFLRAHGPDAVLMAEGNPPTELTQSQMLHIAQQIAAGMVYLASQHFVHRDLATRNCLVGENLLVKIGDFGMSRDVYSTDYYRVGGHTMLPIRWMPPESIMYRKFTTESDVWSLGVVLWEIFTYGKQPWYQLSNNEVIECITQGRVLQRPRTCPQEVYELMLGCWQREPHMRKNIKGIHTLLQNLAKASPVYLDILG

[27] = Apparent volume of distribution in Beagle dog at 5 mg/kg, po; assay type: ADME, organism-based, Canis lupus familiaris; conditions: in vivo
[28] = Toxicity in mouse xenografted with mouse BAF3 cells harboring […] TRKA-F589L mutant assessed as effect on abnormal behaviour at 40 to 80 mg/kg, po administered once daily for 10 days; assay type: organism-based; conditions: in vivo, 240 h, dose 40-80 mg/kg/day, time 10 day; outline: as §1
BaF3 [29] = assay: Inhibition of LMNA fused TRKA G667S mutant (unknown origin) transfected in mouse BAF3 cells assessed as growth inhibition after 72 hrs by CCK8 assay; assay type: cell-based; conditions: Homo sapiens
[30] = Toxicity in mouse xenografted with mouse BAF3 cells harboring TEL fused TRKC assessed as effect on animals behaviour at 40 to 80 mg/kg, po administered once daily for 10 days; assay type: organism-based; conditions: in vivo, 240 h, dose 40-80 mg/kg/day, time 10 day; outline: as §1

VEGFR2 (vascular endothelial growth factor receptor 2), wild type, TEL fusion, sequence (P35968 whole entry, the tested form may be a part): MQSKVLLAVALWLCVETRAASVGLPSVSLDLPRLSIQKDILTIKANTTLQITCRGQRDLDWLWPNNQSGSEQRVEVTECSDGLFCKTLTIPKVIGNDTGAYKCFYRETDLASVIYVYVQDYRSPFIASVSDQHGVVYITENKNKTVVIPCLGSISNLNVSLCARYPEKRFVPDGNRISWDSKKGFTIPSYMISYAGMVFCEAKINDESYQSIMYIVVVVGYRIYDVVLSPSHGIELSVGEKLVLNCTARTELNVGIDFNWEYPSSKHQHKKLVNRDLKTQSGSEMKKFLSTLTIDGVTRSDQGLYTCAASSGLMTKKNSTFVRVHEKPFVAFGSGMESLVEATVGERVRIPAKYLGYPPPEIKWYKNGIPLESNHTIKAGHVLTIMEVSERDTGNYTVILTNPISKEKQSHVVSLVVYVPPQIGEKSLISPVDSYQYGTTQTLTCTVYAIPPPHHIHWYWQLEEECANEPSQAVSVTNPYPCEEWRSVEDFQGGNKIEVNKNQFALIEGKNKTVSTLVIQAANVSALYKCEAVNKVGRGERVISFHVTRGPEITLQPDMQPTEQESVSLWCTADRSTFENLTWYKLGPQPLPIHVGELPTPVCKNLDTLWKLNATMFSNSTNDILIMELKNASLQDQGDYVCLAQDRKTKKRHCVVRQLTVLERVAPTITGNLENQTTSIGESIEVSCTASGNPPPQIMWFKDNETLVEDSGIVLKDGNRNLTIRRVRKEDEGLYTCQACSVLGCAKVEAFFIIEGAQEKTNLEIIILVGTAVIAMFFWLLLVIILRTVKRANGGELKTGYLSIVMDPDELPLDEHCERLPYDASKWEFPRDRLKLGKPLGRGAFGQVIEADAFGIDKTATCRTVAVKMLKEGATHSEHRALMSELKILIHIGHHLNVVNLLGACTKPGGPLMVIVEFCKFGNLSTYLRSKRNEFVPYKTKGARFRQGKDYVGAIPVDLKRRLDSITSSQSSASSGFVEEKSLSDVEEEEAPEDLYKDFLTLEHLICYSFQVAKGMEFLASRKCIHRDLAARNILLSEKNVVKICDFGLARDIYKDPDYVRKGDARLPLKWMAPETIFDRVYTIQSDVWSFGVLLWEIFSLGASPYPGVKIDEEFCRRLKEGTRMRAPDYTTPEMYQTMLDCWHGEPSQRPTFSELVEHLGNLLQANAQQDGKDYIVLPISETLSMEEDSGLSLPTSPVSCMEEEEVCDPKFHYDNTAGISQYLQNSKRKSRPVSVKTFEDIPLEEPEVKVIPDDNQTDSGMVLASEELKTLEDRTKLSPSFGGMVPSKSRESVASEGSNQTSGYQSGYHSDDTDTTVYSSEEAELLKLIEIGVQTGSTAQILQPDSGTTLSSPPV
High affinity nerve growth factor receptor (Homo sapiens), P04629 [G595R], sequence (P04629 whole entry G595R, looked up, the tested form may be a part): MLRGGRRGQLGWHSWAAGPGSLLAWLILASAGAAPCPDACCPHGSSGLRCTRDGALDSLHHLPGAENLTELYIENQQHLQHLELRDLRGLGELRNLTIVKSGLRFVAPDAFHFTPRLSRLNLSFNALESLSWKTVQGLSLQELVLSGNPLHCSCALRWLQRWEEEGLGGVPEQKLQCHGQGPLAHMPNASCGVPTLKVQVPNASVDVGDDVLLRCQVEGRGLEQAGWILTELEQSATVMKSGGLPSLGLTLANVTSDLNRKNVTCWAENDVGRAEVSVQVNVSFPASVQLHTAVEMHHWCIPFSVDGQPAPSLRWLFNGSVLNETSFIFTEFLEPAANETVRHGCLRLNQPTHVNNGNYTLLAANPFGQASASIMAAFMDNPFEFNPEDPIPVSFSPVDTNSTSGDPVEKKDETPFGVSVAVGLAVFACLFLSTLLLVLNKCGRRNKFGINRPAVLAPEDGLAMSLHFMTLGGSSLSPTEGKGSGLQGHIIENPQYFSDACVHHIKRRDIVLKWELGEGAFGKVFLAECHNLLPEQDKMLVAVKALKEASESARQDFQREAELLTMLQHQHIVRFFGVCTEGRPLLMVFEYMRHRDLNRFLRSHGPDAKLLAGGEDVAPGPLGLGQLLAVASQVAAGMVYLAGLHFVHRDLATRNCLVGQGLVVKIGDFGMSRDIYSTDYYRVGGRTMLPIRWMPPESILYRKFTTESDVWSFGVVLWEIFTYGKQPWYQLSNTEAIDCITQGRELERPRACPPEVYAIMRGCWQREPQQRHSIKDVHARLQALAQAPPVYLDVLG
High affinity nerve growth factor receptor, sequence (P04629 whole entry, the tested form may be a part): as the sequence (P04629 whole entry G595R, looked up, the tested form may be a part) above, with R595G counted along it

Cmax [1]: 1110 ng/mL
EC50 [6]: < 30 nM
Vd [7]: 4.93 L/kg
t1/2 [8]: 2.7 h
Vd [9]: 17.5 L/kg
CLz/F [12]: 47.68 mL/min/kg
Cmax [14]: 139 ng/mL
Activity [16]: 0.05%
Vd [18]: 9.68 L/kg
t1/2 [19]: 2.6 h
CLz/F [20]: 21.7 mL/min/kg
Tmax [21]: 4.8 min
CL/F [22]: 108 mL/min/kg
GI50 [23]: 194 nM
Tmax [24]: 1.98 min
IC50 [26]: 0.71 nM
Vz [27]: 149.26 L/kg
GI50 (BaF3 [29]): 2 nM
Compound: Cc1nc(NC(=O)CN2CCN(C)CC2)sc1-c1ccc2c(/C=C/c3ccccn3)n[nH]c2c1
Activity [2]: Non-Toxic
GI50 at 72 h [3]: 1180 nM
inhibition in vivo at 80 mg/kg (BaF3 [4]): 89.1%
Activity (KM12-Luc [5]): Active
Activity [10]: Non-Toxic
Activity [11]: Non-Toxic
Activity (BaF3 [13]): Dose-dependent effect
Activity [15]: Non-Toxic
Activity [17]: Non-Toxic
Activity (KM12-Luc [25]): Dose-dependent effect
Activity [28]: Non-Toxic
Activity [30]: Non-Toxic

Source: ChEMBL document CHEMBL4765452, “Discovery of (E)-N-(4-methyl-5-(3-(2-(pyridin-2-yl)vinyl)-1H-indazol-6-yl)thiazol-2-yl)-2-(4-methylpiperazin-1-yl)acetamide (IHMT-TRK-284) as a novel orally available type II TRK kinase inhibitor capable of overcoming multiple resistant mutants” (Eur J Med Chem, 2020)
